Most compounds without a hit are left out; they make up all but 1.4% or so of the library.
GSTO1 inh = GSTO1 inhibition, counter-screen for RBBP9 inhibitors; inhibition, % at 5.96 µM; recombinant GSTO1, activity-based probe fluorescence polarization; P78417; hit rate 1.1% among 300,000;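 active means inhibition above the campaign mean inhibition plus 3 SD, cut at about 35% in these data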;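 further: 0% = GSTO1-1 with DMSO and 100% = wells lacking GSTO1-1 enzyme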
Redox H2O2 prof = compounds producing H2O2 with reducing agent – biochemical, NIH compound library profiling, artefact control for MLSCN library redox annotation, primary screen; DTT-dependent redox cycling H2O2, phenol red/HRP absorbance; 100% = 100 µM peroxide control, 0% = buffer; activation, % at 10 µM; hit rate 0.03% among 200,000;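 active means activation of at least 50% relative to the plate's high and low controls in the primary single-dose screen; inactive means activation below 50%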;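 further: compound incubated with DTT at 0.8 mM final as the reducing agent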
HKDC1 inhibitor = blocks human hexokinase HKDC1 activity; hit rate 0.16% among 340,000; Q2TB90; recombinant HKDC1, G6PDH/diaphorase resazurin coupled fluorescence; inhibition, % at 20 µM;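 active means inhibition above about 35% when tested at 20 µM, limit read from the data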;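 further: plate controls were DMSO wells with enzyme for no effect and DMSO wells lacking enzyme for full effect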
Target sequence (Q2TB90 whole entry, looked up): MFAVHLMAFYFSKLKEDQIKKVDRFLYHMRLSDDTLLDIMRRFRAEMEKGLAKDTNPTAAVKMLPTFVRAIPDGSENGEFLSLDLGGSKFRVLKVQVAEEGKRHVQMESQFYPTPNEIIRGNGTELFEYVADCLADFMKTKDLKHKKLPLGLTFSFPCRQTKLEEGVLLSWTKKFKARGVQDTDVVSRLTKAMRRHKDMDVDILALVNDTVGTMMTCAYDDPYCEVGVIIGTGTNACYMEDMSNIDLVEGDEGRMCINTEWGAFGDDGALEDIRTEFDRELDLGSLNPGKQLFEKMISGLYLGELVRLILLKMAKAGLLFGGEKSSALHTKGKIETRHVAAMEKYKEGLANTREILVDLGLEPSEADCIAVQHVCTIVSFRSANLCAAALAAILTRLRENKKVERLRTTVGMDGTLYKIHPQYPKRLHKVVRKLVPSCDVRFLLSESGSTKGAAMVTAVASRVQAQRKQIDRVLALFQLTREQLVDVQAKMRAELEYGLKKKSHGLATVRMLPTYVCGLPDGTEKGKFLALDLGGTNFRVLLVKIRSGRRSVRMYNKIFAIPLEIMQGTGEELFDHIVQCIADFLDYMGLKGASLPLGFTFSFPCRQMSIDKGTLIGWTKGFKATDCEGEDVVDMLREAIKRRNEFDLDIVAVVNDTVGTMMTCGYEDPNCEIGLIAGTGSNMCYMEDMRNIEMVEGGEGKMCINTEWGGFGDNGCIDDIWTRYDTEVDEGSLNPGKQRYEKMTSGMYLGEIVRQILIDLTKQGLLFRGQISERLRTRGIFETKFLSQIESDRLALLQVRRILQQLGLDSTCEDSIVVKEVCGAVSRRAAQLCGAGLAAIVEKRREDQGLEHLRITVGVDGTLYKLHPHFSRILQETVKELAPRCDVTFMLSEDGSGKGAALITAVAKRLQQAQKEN
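Test system: recombinant HKDC1 (HK5) hexokinase enzyme, produced in-house; Amount: enzyme 5 µg/mL final; Buffer or medium: Tris pH 8.0 buffer with MgCl2, Tween-20, BSA, BME; Reagent: glucose and ATP substrates; Doses: 20 µM test compound, 1% DMSO; Incubation: 90 min reaction incubation at room temperature, dark; Detection: resorufin fluorescence at 613 nm.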
UBC9 SUMO inh = inhibitors of human SUMOylation (UBC9); hit rate 0.36% among 290,000; inhibition, % at 35 µM; HTRF SUMOylation assay, SAE1/SAE2 + UBC9, in vitro; P63279; AID 2006; in the data active means inhibition above about 50%, passing the limit was not always enough
Apaf1 inhib = inhibitors of human Apaf-1 apoptosome. O14727. reconstituted apoptosome caspase-3 activity, DEVD-Rh110 fluorescence. inhibition, % at 20 µM. hit rate 0.71% among 330,000. AID 489030; active means inhibition of at least 40% at 20 µM;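 further: plate controls were DMSO wells for no effect and DEVD-CHO caspase inhibitor wells for full effect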
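System – cell-free apoptosome with Apaf-1, procaspase-3 and caspase-9 · Buffer or medium – pH 7.5 Hepes buffer with CHAPS, BSA, DTT · Also added – cytochrome c with DEVD-Rh110 · Times – 30 min compound preincubation, 50 min activation, room temperature · Technique – Rh110 fluorescence intensity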
DTT redox conf = redox cycling H2O2 generation, confirmed; shares compounds with Redox H2O2 prof; DTT-dependent redox cycling H2O2, phenol red-HRP absorbance; hit rate 40% among 60; EC50, µM;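 active means EC50 under a set limit for hydrogen peroxide production with the reducing agent DTT present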
GSTO1 inh conf = GSTO1 (human) inhibition, confirmation. hit rate 54% among 2,400. shares compounds with GSTO1 inh. inhibition, % at 5.96 µM. AID 2176. recombinant GSTO1, probe fluorescence polarization;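 active means inhibition above the primary screen's cutoff, its mean inhibition plus 3 SD, cut at about 35% in these data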;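 further: loss of polarization as inhibitors block binding of rhodamine sulfonate ester activity probe; 0% = GSTO1 with DMSO and 100% = wells lacking GSTO1 enzyme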
Numbers without * were called inactive; / = no result shown.

SMILES	GSTO1 inh	Redox H2O2 prof	HKDC1 inhibitor	UBC9 SUMO inh	Apaf1 inhib	others
O=C(COc1ccc2ccc(=O)oc2c1)N1C[C@H]2C[C@@H](C1)c1cccc(=O)n1C2	3	/	0	6	1
CCN1CCN(Cc2cc3c(cc2[N+](=O)[O-])OCO3)CC1	38*	/	-6	-9	1	GSTO1 inh conf=19
CCC(C)NC(=O)c1c(N)n(Cc2ccc3c(c2)OCO3)c2nc3ccccc3nc12 (configuration not stated)	53*	-1	20	96	96*	GSTO1 inh conf=6
C=CCN1CC[C@]23c4c5ccc(O)c4O[C@H]2/C(=N/NC(=O)c2ccccc2)CC[C@@]3(O)[C@H]1C5	4	/	8	/	-6
O=c1[nH]c(=O)n(Cc2ccccc2Cl)c(O)c1C=Nc1ccc(F)cc1	-2	-1	-5	12	-11
CC(=NCc1ccc2c(c1)OCO2)c1c(O)n(-c2ccc(C)cc2)c(=O)[nH]c1=O	-5	/	-1	19	-6
Cc1cccn2c(NCC3CCCO3)c(C(C)C)nc12 (configuration not stated)	-1	-1	-1	12	5
O=C1NC(=O)N(Cc2ccccc2)C(=O)/C1=C\N1CCCc2ccccc21	38*	0	15	10	2
Fc1ccc(C(OCCN2CCN(CCCc3ccccc3)CC2)c2ccc(F)cc2)cc1	1	/	6	/	56*
COC(=O)C1=C(c2ccc(S(C)(=O)=O)cc2)C[C@@H]2CC[C@H]1N2C(=O)N1CCC(C)CC1	0	/	-3	/	-2
Cc1ccc(-n2nc(C)c(C3C(C#N)=C(N)Oc4c3c(=O)oc3ccccc43)c2Cl)cc1 (configuration not stated)	/	0	/	-22	/
CCC(C)n1c(O)c(C=NCC2CCCO2)c(=O)[nH]c1=S (configuration not stated)	10	/	1	7	1
COc1cc(/C=C/c2nc3ccccc3c(=O)n2-c2ccccc2O)ccc1O	-15	/	1	-9	12
CC(C)(O)[C@@H]1[C@H]2OC(=O)[C@@H]1[C@]1(O)C[C@H]3O[C@]34C(=O)O[C@H]2[C@]14C (tested in a mixture with another compound)	3	/	/	/	-4
Cc1ccc2c(c1Cl)NC(C(=O)O)C1CC(Sc3ccccc3[N+](=O)[O-])C(Cl)C21 (configuration not stated)	36*	/	10	32	5
N#C/C(=C(/O)c1ccc(S(=O)(=O)N(CCCl)CCCl)cc1)c1nc2ccccc2[nH]1	8	/	-2	53*	-19
O=C1NC(=O)C(=CN2CCc3ccccc32)C(=O)N1	39*	-1	-2	43	-3	GSTO1 inh conf=5
CCN(C(=O)COC(=O)c1cc(C)n(C2CC2)c1C)c1ccccc1	/	/	-3	/	15
CCN(CC)c1ccc(/C=C2/C(=O)NC(=O)N(CC3CCCO3)C2=O)cc1 (configuration not stated)	43*	-3	-2	4	-2	GSTO1 inh conf=8
Cc1ccccc1-n1c(O)c(C=Nc2ccc(N(C)C)cc2)c(=O)[nH]c1=O	45*	0	11	-14	24	GSTO1 inh conf=6
COc1ccc(CC2(CCc3ccncc3)C(=O)NC(=O)NC2=O)c(OC)c1	6	0	6	-3	2
C=C(C)CN1CC[C@]23c4c5ccc(O)c4O[C@H]2c2[nH]c4ccccc4c2C[C@@]3(O)C1C5	6	/	/	-6	/
CCC(C)N1C(=O)/C(=C/c2ccc3c(c2)CCN3CCCCl)C(=O)NC1=S (configuration not stated)	37*	1	15	0	/
CCCCn1c(N)c(C(=O)NCCN2CCOCC2)c2nc3ccccc3nc21	-1	0	6	44	37
CCOc1ccc(N2C(=O)/C(=C\c3cccs3)C(=O)NC2=S)cc1	-15	-1	13	15	-4
Cc1ccccc1N1C(=O)/C(=C/c2ccco2)C(=O)NC1=S	36*	/	/	97*	/
CCCCn1c(NS(=O)(=O)c2ccccc2)c(C(=O)OCC)c2nc3ccccc3nc21	66*	167*	-11	100*	/	DTT redox conf=>50;GSTO1 inh conf=66*
